Screening data (PubChem BioAssay)
The list is not random: actives were taken first. Their share in the collection is about 2.1%.
UCH37 DUB inh: inhibitors of human UCH37 deubiquitinase, primary screen, biochemical, Ub-AMC cleavage, fluorescence; Ubiquitin carboxyl-terminal hydrolase isozyme L5 (Homo sapiens), Q9Y5K5; purified proteasome/UCH37; inhibition, % (no concentration beside the values); hit rate 0.33% among 330,000;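 active means mean inhibition over replicate wells above about 20%, limit read from the data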
Target sequence (Q9Y5K5 whole entry, looked up): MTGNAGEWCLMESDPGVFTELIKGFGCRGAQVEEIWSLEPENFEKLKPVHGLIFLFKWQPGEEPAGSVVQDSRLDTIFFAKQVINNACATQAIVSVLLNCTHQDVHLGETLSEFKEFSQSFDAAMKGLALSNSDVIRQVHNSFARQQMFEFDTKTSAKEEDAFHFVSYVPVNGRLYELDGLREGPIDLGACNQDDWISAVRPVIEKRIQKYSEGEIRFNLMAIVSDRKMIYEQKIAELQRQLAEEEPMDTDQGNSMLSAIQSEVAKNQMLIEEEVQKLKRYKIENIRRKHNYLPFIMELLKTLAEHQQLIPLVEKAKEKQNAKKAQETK
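assay system = human UCH37 enzyme supplied as purified proteasome complex | amount = proteasome at 0.15 nM in the dispensed enzyme solution | schedule = 30 min compound-proteasome preincubation then 25 min substrate reaction, room temperature | measured by = fluorescence, ex 355 nm, em 460 nm | benchmarks = no-proteasome wells (full inhibition) and compound-free wells (no inhibition)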
aDG glyco act: activators of alpha-DG glycosylation, primary screen, uHTS, Pro5-aDG cells, AlphaScreen; alpha-DG glycosylation AlphaScreen (IIH6); 0% Pro5, 100% B10-LARGE cell signal; activation, % at 10 µM; hit rate 0.22% among 360,000;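 active means activation of at least 8% versus controls, or a plate z-score of at least 8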;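 further: Pro5 are CHO cells carrying HIG-tagged alpha-DG that lacks glycosylation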
PfGluPho inh: PfG6PD enzyme inhibitors, primary screen, biochemical, fluorescence intensity, uHTS; glucose-6-phosphate dehydrogenase-6-phosphogluconolactonase (Plasmodium falciparum 3D7); PfGluPho enzyme, NADPH resazurin-diaphorase fluorescence; inhibition, % at 20 µM; hit rate 0.78% among 350,000; AID 504690, 2011;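 active means inhibition reaching at least a set limit at 20 µM in the primary screen, cut at about 59% in these data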
HKDC1 inh: HKDC1 hexokinase inhibitors, primary screen, biochemical, fluorescence, uHTS | Q2TB90 | recombinant HKDC1, G6PDH/diaphorase resazurin coupled fluorescence | inhibition, % at 20 µM | hit rate 0.16% among 340,000;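 active means inhibition above about 35% when tested at 20 µM, limit read from the data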
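Test system: recombinant HKDC1 (HK5) hexokinase enzyme, produced in-house / Doses: 20 µM test compound, 1% DMSO / Timing: 90 min, room temperature / Detection: G6PDH/diaphorase-coupled fluorescence, 1 mM NADP, 100 µM resazurin, 525/613 nm / Control set: DMSO wells with and without enzyme mix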
H9c2 protect: cardioprotection against H2O2-induced cell death, primary screen, uHTS, H9c2 cells, ATPLite luminescence; H9c2 cardiomyocytes, H2O2 injury protection, 2 h; protection from H2O2 cell death, % at 20 µM; hit rate 0.63% among 360,000;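 active means compounds giving at least 50% protection of heart cells from peroxide-induced death in the single-dose screen, raw or plate-pattern-corrected value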
Beta2AR agonist: beta2AR agonists driving receptor internalization, primary screen, cell-based, FAP fluorogen, flow cytometry. Beta-2 adrenergic receptor (Homo sapiens), P07550. Am2.2-beta2AR cells. response, % (no concentration beside the values). hit rate 0.43% among 340,000. AID 504454, 2011;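 active means response above a set limit, near 3 SD of response in nonfluorescent compounds, cut at about 42% in these data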
Target sequence (P07550 whole entry, looked up): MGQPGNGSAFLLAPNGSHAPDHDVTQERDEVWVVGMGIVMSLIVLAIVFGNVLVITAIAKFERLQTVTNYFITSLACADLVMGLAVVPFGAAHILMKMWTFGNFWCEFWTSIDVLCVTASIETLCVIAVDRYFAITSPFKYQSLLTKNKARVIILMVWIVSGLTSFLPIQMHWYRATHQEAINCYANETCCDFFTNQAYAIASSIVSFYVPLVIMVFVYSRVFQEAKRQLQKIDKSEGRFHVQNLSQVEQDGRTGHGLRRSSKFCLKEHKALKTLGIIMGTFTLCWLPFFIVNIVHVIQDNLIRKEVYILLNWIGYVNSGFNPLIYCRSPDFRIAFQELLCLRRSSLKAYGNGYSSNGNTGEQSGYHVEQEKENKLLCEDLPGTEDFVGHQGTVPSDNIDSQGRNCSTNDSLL
B2AR ag CP1: beta2AR agonists via receptor internalization, confirmation, cell-based, FAP fluorogen, flow cytometry, single point, cherry pick 1 | Am2.2-beta2AR cells, FAP surface receptor; active compounds read low | shares compounds with Beta2AR agonist | percent response (surface receptor), % at 10 µM | hit rate 25% among 1,100;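 active means surface receptor percent response at or below 58%, roughly 3 SD from nonfluorescent compounds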
FAP fluor counter: flagged in Am2.2 fluorescence counterscreen for beta-2AR agonists; Am2.2 cells, FAP fluorogen flow cytometry; active compounds read low; calls only at 10 µM; 1,100 tested, under 10 active; shares compounds with Beta2AR agonist;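 active means percent response below a set limit in fluorescence channel 1 and below 50% in channel 8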
Of the large screens only hits and unclear results are named; the others gave an inactive call (follow-up assays come after a bar, where shown).

CC(Sc1nc(-c2ccccc2)cc(C(F)(F)F)n1)C(=O)N1CCCC1 (stereo not drawn)	Beta2AR agonist 53.9 | B2AR ag CP1 54.6 | FAP fluor counter inactive
COc1cc2c(cc1Cl)C(=O)C(F)(c1ccccc1)C(=O)N2 (stereo not drawn)	Beta2AR agonist 80.6 | B2AR ag CP1 13.3 | FAP fluor counter inactive
CCCCN(C(=O)c1ccc(NC(=O)C(C)C)cc1)c1ccccc1	Beta2AR agonist 95.1 | B2AR ag CP1 20.4 | FAP fluor counter inactive
O=C(NCCc1c[nH]c2ccccc12)C(=O)NCC1OCCCN1S(=O)(=O)c1ccc(F)cc1 (stereo not drawn)	none
CC(CCc1ccccc1)=NNC(=O)COc1ccccc1C	none (no result: aDG glyco act, PfGluPho inh, HKDC1 inh, H9c2 protect, Beta2AR agonist)
CCC(=O)N1C(Cc2ccccc2)COC1(C)C (stereo not drawn)	none | B2AR ag CP1 inactive | FAP fluor counter inactive
CC1CC(=NNC(N)=S)c2cc(Cl)ccc2S1 (stereo not drawn)	none (no result: aDG glyco act, PfGluPho inh, HKDC1 inh, H9c2 protect, Beta2AR agonist)
Nc1cc(N)cc(-c2nc3ccccc3o2)c1	Beta2AR agonist 43.0 | B2AR ag CP1 inactive | FAP fluor counter inactive
Cc1cccc(S(=O)(=O)Nc2ccc(-c3cn4ccccc4n3)cc2)c1	Beta2AR agonist 78.9 | B2AR ag CP1 inactive | FAP fluor counter inactive
O=C(NN=Cc1ccc([N+](=O)[O-])s1)c1cccc(Br)c1	none (no result: aDG glyco act, PfGluPho inh, HKDC1 inh, H9c2 protect, Beta2AR agonist)
O=C(CNC(=O)c1[nH]cnc1C(=O)N[C@@H](Cc1ccccc1)C(=O)OCc1ccccc1)OCc1ccccc1	none
CC(Sc1nc(-c2ccccc2)cc(C(F)(F)F)n1)C(=O)N1CCOCC1 (stereo not drawn)	Beta2AR agonist 90.7 | B2AR ag CP1 13.5 | FAP fluor counter inactive
CN(C)S(=O)(=O)n1cc(/C=C(\NC(=O)c2ccccc2)C(=O)NCCN2CCOCC2)c2ccccc21	none
CC1CCN(C(=O)C(C)Sc2nc(-c3ccccc3)cc(C(F)(F)F)n2)CC1 (stereo not drawn)	none | B2AR ag CP1 inactive | FAP fluor counter inactive
C/C(=C\C(=O)c1ccc(Br)cc1)NCc1ccc(C)cc1	none
C(=NNc1nc2ccccc2[nH]1)C1CCCCC1	none (no result: aDG glyco act, PfGluPho inh, HKDC1 inh, H9c2 protect, Beta2AR agonist)
O=C(Cn1cc2c(n1)CCCC2)NCc1ccccn1	Beta2AR agonist 99.7 | B2AR ag CP1 inactive | FAP fluor counter inactive
C=CCn1c(C)cc(C(=O)COc2ccc(N(C)S(=O)(=O)c3ccc(NC(C)=O)cc3)cc2)c1C	Beta2AR agonist 44.2 | B2AR ag CP1 inactive | FAP fluor counter inactive
COc1ccc(-c2nn(CCC#N)cc2C=NO)cc1	none (no result: aDG glyco act, PfGluPho inh, HKDC1 inh, H9c2 protect, Beta2AR agonist)
CCOC(=O)c1c(NC(=O)/C=C/c2ccc(C)o2)sc(C)c1C	none
O=C(CCS(=O)(=O)c1ccccc1)N(CCCN1CCOCC1)c1nc2c(F)cccc2s1	Beta2AR agonist 111.2 | B2AR ag CP1 inactive | FAP fluor counter inactive
Cc1cc(C(=O)NN=Cc2ccc(-c3ccc([N+](=O)[O-])cc3Cl)o2)n[nH]1	none (no result: aDG glyco act, PfGluPho inh, HKDC1 inh, H9c2 protect, Beta2AR agonist)
COc1cccc(C=NNC(=O)CSc2ccccc2C)c1O	none (no result: aDG glyco act, PfGluPho inh, HKDC1 inh, H9c2 protect, Beta2AR agonist)
O=C(C(c1ccccc1)c1ccccc1)N1CCN(c2ccccn2)CC1	Beta2AR agonist 113.3 | B2AR ag CP1 15.6 | FAP fluor counter inactive
O=[N+]([O-])c1cc(S(=O)(=O)N2CCCCCC2)ccc1Cl	Beta2AR agonist 47.5 | B2AR ag CP1 inactive | FAP fluor counter inactive
Cc1ccc(S(=O)(=O)N2CCCC2)cc1[N+](=O)[O-]	none
CCC1CCCCN1CCCNC(=O)c1ccc(/C=C2/Sc3ccccc3NC2=O)cc1 (stereo not drawn)	Beta2AR agonist 43.9 | B2AR ag CP1 inactive | FAP fluor counter inactive
Cc1ccc(S(=O)(=O)Nc2ccc(O)c3cccnc23)cc1	none | B2AR ag CP1 inactive | FAP fluor counter inactive
O=C(c1cccc(Cl)c1)N1CCC(C(=O)N2CCN(Cc3ccccc3)CC2)CC1	Beta2AR agonist 78.9 | B2AR ag CP1 25.4 | FAP fluor counter inactive
CC1C/C(=N\NC(N)=S)c2cc(Cl)ccc2S1 (stereo not drawn)	none (no result: UCH37 DUB inh) | B2AR ag CP1 inactive | FAP fluor counter inactive
CCCn1c(=O)c(C(=O)NN=Cc2ccccc2F)c(O)c2ccccc21	none (no result: aDG glyco act, PfGluPho inh, HKDC1 inh, H9c2 protect, Beta2AR agonist)
O=C(CN1c2ccccc2Sc2ccccc21)NN=Cc1ccc([N+](=O)[O-])cc1	none (no result: aDG glyco act, PfGluPho inh, HKDC1 inh, H9c2 protect, Beta2AR agonist)
CNCC(O)c1ccc(OC(=O)C(C)(C)C)c(OC(=O)C(C)(C)C)c1 (stereo not drawn)	none | B2AR ag CP1 45.5 | FAP fluor counter inactive
Cn1[nH]c(-c2ccccc2)c(C=NO)c1=O	none (no result: aDG glyco act, PfGluPho inh, HKDC1 inh, H9c2 protect, Beta2AR agonist)
COc1ccc(-c2cc(C(F)(F)F)n3nc(C(=O)O)cc3n2)cc1OC	Beta2AR agonist 51.5 | B2AR ag CP1 inactive | FAP fluor counter inactive
COc1cc2c(cc1OC)C(=O)N1[C@H]3c4cc(Cl)ccc4OC[C@@H]3[C@H](c3ccccc3)[C@]1(C)C(=O)N2	none
CCOc1ccc(NC(=S)N(CCCN2CCCC2)Cc2cccn2Cc2ccc(Cl)cc2)cc1	none
CC(NC(=O)c1cc(COc2ccc3ncccc3c2)on1)c1ccc(F)cc1 (stereo not drawn)	Beta2AR agonist 44.7 | B2AR ag CP1 57.4 | FAP fluor counter inactive
C=CCOC(=O)C1=C(C)NC(SCC(=O)N(CC)CC)=C(C#N)C1c1ccccc1 (stereo not drawn)	none
Cc1nc(NC(=O)CSc2nnc(-c3ccccc3)c(-c3ccccc3)n2)c(Cl)cc1Cl	Beta2AR agonist 47.6 | B2AR ag CP1 inactive | FAP fluor counter inactive
CC(Sc1nc(-c2ccccc2)cc(C(F)(F)F)n1)C(=O)N1CCC(C(N)=O)CC1 (stereo not drawn)	none | B2AR ag CP1 inactive | FAP fluor counter inactive
Cc1ccc(NC(=O)C(c2ccc(Cl)cc2)N2CCOCC2)cc1 (stereo not drawn)	Beta2AR agonist 47.8 | B2AR ag CP1 46.5 | FAP fluor counter inactive
C/C(C=Nn1c(COc2ccccc2)n[nH]c1=S)=C\c1ccco1	none (no result: aDG glyco act, PfGluPho inh, HKDC1 inh, H9c2 protect, Beta2AR agonist)
Cc1nc2ccc(-c3nc4cc(N)ccc4o3)cc2[nH]1	Beta2AR agonist 42.7 | B2AR ag CP1 inactive | FAP fluor counter inactive
Cc1cc(C)n(-c2nc(SCC(=O)Nc3nccs3)c3c4c(sc3n2)COC(C)(C)C4)n1	Beta2AR agonist 92.8 | B2AR ag CP1 inactive | FAP fluor counter inactive
